# From PubChem
# MrgX1 antagonist: antagonists of human MrgX1 receptor, primary screen, HEK293 cells, Fluo-4 calcium flux. B-score at 10 µM. Mas-related G-protein coupled receptor member X1 (Homo sapiens), Q96LB2. BAM8-22 antagonism; stronger effect = lower value. 310,000 tested, 1.3% active;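 active = calcium-response B-score plate-corrected more than 3 library SD below zero, starting fluorescence within 5 deviations, no agonist response on first addition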;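 also: peak minus trough fluorescence over baseline after final BAM8-22 challenge near maximal dose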
# Target sequence (Q96LB2 whole entry, looked up): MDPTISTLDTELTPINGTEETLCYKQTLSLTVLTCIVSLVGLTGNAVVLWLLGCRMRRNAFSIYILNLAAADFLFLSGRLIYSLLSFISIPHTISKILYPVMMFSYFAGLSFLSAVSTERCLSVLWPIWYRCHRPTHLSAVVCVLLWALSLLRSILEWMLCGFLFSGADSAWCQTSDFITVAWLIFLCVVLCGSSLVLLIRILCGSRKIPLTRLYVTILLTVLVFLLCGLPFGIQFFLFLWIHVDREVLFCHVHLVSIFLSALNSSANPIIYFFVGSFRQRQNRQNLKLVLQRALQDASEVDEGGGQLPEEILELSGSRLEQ
# RGS4 act: RGS4 potentiators or activators, primary screen, cell-based, HEK293 M3R inducible RGS4, calcium flux; carbachol calcium flux Fluo4; stronger effect = lower value; B-score at 10 µM; 310,000 tested, 0.92% active;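 active = B-score of the integrated calcium signal more than 4 SD below the library mean, with starting fluorescence not abnormally high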;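 also: negative B-score means reduced calcium response which marks RGS4 activation or potentiation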
#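 Material: M3R-expressing HEK293 line, RGS4 induced by doxycycline | Schedule: Overnight RGS4 induction, 30 min dye load 37 °C, 20 min compound RT | Measured by: Fluo4 fluorescence kinetic imaging of calcium | Read-out: Integrated calcium ratio converted to B score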
# RGS4 block: RGS4 inhibitors, primary screen, cell-based, HEK293 M3R inducible RGS4, calcium flux; Regulator of G-protein signaling 4 (Homo sapiens), P49798; Fluo-4 calcium flux; stronger effect = higher value; triggered by carbachol at its EC20; B-score at 10 µM; 310,000 tested, 0.45% active;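 active = B-score, a plate-corrected calcium signal, over three deviations above library mean, with baseline fluorescence within five deviations of library mean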;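 also: RGS4 expression induced by doxycycline in cells with stable M3 receptor; B-score is computed from the integrated fluorescence ratio over baseline after carbachol; higher B-score means a larger calcium signal and so more RGS4 inhibition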
# Target sequence (P49798 whole entry, looked up): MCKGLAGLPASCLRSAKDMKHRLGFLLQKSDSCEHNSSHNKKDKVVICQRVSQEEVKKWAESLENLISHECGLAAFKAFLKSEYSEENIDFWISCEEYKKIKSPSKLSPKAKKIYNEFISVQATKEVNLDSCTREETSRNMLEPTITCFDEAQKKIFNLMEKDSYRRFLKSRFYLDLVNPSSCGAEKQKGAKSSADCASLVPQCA
# MrgX1 agonist: agonists of human MrgX1 receptor, primary screen, HEK293 cells, Fluo-4 calcium flux; Mas-related G-protein coupled receptor member X1 (Homo sapiens), Q96LB2; Fluo-4 calcium fluorescence, agonist mode; stronger effect = higher value; B-score at 10 µM; 310,000 tested, 0.44% active;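 active = calcium response B-score plate-corrected fluorescence ratio at least 3 library SD, with starting fluorescence B-score inside 5 SD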
#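 Material – MrgX1-expressing HEK293 cells · Input – 15,000 cells seeded per well · Dosing – compound as first of three additions · Times – overnight seeding, then 1 h dark dye loading · Measured by – kinetic Fluo-4 NW fluorescence of intracellular calcium · Read-out – B-scored fluorescence response ratio · Benchmarks – positive and negative control wells on each plate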
# MrgX1 PAM: positive allosteric modulators of MrgX1, primary screen, HEK293 cells, Fluo-4 calcium flux. 310,000 tested, 0.63% active. B-score at 10 µM. FDSS; stronger effect = higher value. AID 588675, 2011;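 active = plate-corrected calcium response at least 3 library SD above typical, normal starting fluorescence, not activating the receptor alone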;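 also: compound read alongside a low EC10 to EC30 dose of BAM8-22 agonist; peak minus trough fluorescence over baseline measured at the second addition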
# MrgX1 PAM conf: MrgX1 positive allosteric modulators, duplicate retest, confirmation, HEK293 cells, Fluo-4 calcium flux; shares compounds with MrgX1 PAM; Fluo-4 calcium fluorescence, FDSS; activation (ratio percentage), % at 10 µM; 1,200 tested, 13% active;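 active = ratio at least 3 SD above the weak peptide control, stable starting fluorescence, no direct agonism earlier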;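 also: compound followed by low BAM8-22 agonist challenge near EC20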
# HEK293 Ca flux: nonspecific calcium signal in parental HEK293, confirmation, counter-screen for MrgX1 antagonist project, parental HEK293 cells, Fluo-4 calcium flux; shares compounds with MrgX1 antagonist; Fluo-4 calcium fluorescence, FDSS; fluorescence ratio F(max-min)/F0 at 10 µM; 4,000 tested, 2% active;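 active = duplicate-averaged calcium fluorescence ratio at least three times the standard deviation of buffer wells, a nonspecific response in parental cells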
# HEK293 Ca counter: calcium response in parental HEK293 cells, primary screen, counter-screen for MrgX1 allosteric activator project, cell-based, Fluo-4 calcium flux, duplicate. shares compounds with MrgX1 antagonist. fluorescence ratio F(max-min)/F0 at 10 µM. Fluo-4 fluorescence ratio; stronger effect = higher value. 4,000 tested, 0.4% active. AID 624114, 2012;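 active = calcium fluorescence ratio, averaged over duplicates, at least 3 SD of the buffer-well ratio, meaning a nonspecific response in receptor-free cells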;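 also: untransfected parental HEK293 lacking MrgX1 used as counterscreen for MrgX1 allosteric activators; fluorescence change taken during the second addition on a kinetic imager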
# HEK293 Ca cntr2: calcium response in parental HEK293 cells, primary screen, counter-screen for MrgX1 agonist project, cell-based, Fluo-4 calcium flux, duplicate, agonist mode | fluorescence ratio F(max-min)/F0 at 10 µM | 4,000 tested, 8.7% active | shares compounds with MrgX1 antagonist | Fluo-4 calcium fluorescence (FDSS); stronger effect = higher value;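 active = calcium fluorescence ratio at least three times the spread of buffer wells, meaning a non-specific response in parental cells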
# Numbers stand for hits; – = inactive; · = no result shown. In the library only some 3.5% were active in any assay of this set; here they are far more common.
SMILES,MrgX1 antagonist,RGS4 act,RGS4 block,MrgX1 agonist,MrgX1 PAM,MrgX1 PAM conf,HEK293 Ca flux,HEK293 Ca counter,HEK293 Ca cntr2
O=C(CCn1cncn1)N1CCCC(N2CCN(c3cccc(C(F)(F)F)c3)CC2)C1 (configuration not stated),–,–,–,–,–,·,·,·,·
Cc1ccc(-n2c(COc3cccc(C)c3)n[nH]c2=S)cc1,–,–,–,–,11,–,–,–,–
Cc1cccc2cc3ccccc3nc12,–,–,–,–,9.2,–,–,–,–
COc1ccc(OC)c(-c2csc(NC(=O)Cc3cccs3)n2)c1,–,–,–,–,7.2,–,–,–,–
CC(=O)NCC(=O)NC1CCCc2c1cnn2-c1ccc(C(C)(C)C)cc1 (configuration not stated),–,–,–,–,9,–,–,–,–
COC(=O)c1c(-c2cccc(C)c2)csc1NC(=O)C1CCCO1 (configuration not stated),–,–,–,–,–,·,·,·,·
CN(Cc1nc(-c2cnccn2)no1)Cc1cccc2ccccc12,–,–,–,–,–,·,·,·,·
Cc1cccc(NC(=O)c2sc3nc(-c4ccccc4)cn3c2C)n1,–,–,–,–,–,·,·,·,·
Cc1cc(C2(c3ccc(O)c(C)c3)C(=O)Nc3ccccc32)ccc1O,–,–,–,–,–,·,·,·,·
Cc1ccc(NCC(=O)Nc2ccc(Br)cc2)cc1F,–,–,–,–,8.1,–,–,–,–
Cn1c(-c2sccc2OCc2ccc(Cl)cc2Cl)n[nH]c1=S,–,–,–,–,9.9,–,–,–,–
COc1ccc(S(=O)(=O)N2CCC(C(=O)NCC3CC3)CC2)cc1,–,–,–,–,12.6,–,–,–,–
COc1ccccc1/C=C/C=N/NC(=O)c1ccc2nc[nH]c2c1,–,–,–,–,–,·,·,·,·
O=C(c1ccc(S(=O)(=O)c2ccccc2Cl)c([N+](=O)[O-])c1)N1CCCCCC1,–,–,–,–,–,·,·,·,·
COCc1cc(=O)n2[nH]c(-c3cccs3)cc2n1,–,–,–,–,–,·,·,·,·
Cc1nn(Cc2ccc(C(=O)NN)o2)c(C)c1Cl,–,–,–,–,–,·,·,·,·
CCOC(=O)c1cc(-c2ccc(OC)cc2)nn1-c1ccc(C(=O)O)cc1,–,–,–,–,6.5,–,–,–,–
N#CC(C(=O)NC1CC1)c1nc2ccccc2nc1N1CCN(C/C=C/c2ccccc2)CC1 (configuration not stated),–,–,–,–,9.29,–,–,–,–
COc1ccc(-n2nnnc2S(=O)(=O)CC(=O)N2CCCCC2)cc1,–,·,·,–,–,·,·,·,·
CCn1c(=O)c(=O)n(CC)c2cc(S(=O)(=O)Nc3ccc(C)cc3)ccc21,–,–,–,–,11,–,–,–,–
O=C(CCC(=O)N1CCOc2ccccc21)Nc1cc(F)ccc1F,–,–,–,–,–,·,·,·,·
CC(C)(C)c1ccc(C(=O)NNC(=S)NCc2ccco2)cc1,–,–,–,–,–,·,·,·,·
CCCc1nnc(SCC(=O)NC2CCCCC2)n1CCOC,–,–,–,–,–,·,·,·,·
COC(=O)c1cc(C(=O)OC)n(Cc2ccc(F)cc2)c1C,–,–,–,–,6.53,–,–,–,–
